Experimental data from different studies.
Each line is one published result; the experiments were not run side by side.
Signal transducer and activator of transcription 6 SH2: Signal transducer and activator of transcription 6, SH2 (Homo sapiens, UniProt P42226)
ABHD6: Monoacylglycerol lipase ABHD6 (ABHD6, Homo sapiens, UniProt Q9BV23)
Oprm1: Mu-type opioid receptor (Oprm1, Rattus norvegicus, UniProt P33535)
DRD4: D(4) dopamine receptor (DRD4, Homo sapiens, UniProt P21917)

| SMILES | target | effect on | action | technique | notes | IC50 [nM] |
| --- | --- | --- | --- | --- | --- | --- |
| C=CCOC(Cn1ccnc1)c1ccc(Cl)cc1Cl (centres unmarked) | Pleiotropic ABC efflux transporter of multiple drugs (PDR5, Saccharomyces cerevisiae S288c, UniProt P33302) | transporter uptake | inhibitor | – | – | 60000 to 70000 |
| O=C(COc1ccc2cc(C(=O)Nc3ccccc3)ccc2c1)NCc1ccc(OP(=O)(O)O)c(OP(=O)(O)O)c1 | Signal transducer and activator of transcription 6 SH2 | ligand displacement | – | FP | – | 7170 |
| CN(C(=O)Oc1nsnc1N1CCCCC1)c1ccc(F)cc1 | ABHD6 | enzyme activity | inhibitor | fluorescence | lysate | 78 |
| C[C@H](N)Cn1ncc2ccc3c(c21)CCCO3 | 5-hydroxytryptamine receptor 5A (HTR5A, Homo sapiens, UniProt P47898) | ligand displacement | – | radioligand | – | 10800 |
| C[C@@H](NC(=O)[C@@H](N)Cc1ccc(O)cc1)C(=O)NCC(=O)N[C@H](CC(=O)NNC(=O)C[C@H](Cc1ccccc1)NC(=O)CNC(=O)[C@@H](C)NC(=O)[C@@H](N)Cc1ccc(O)cc1)Cc1ccccc1 | Oprm1 | ligand displacement | – | radioligand | – | 2.29 |
| O=P(O)(O)Oc1ccccc1OP(=O)(O)O | Signal transducer and activator of transcription 6 SH2 | ligand displacement | – | FP | – | 36000 |
| C[C@@H](NC(=O)[C@@H](N)Cc1ccc(O)cc1)C(=O)NCCC(=O)N[C@@H](Cc1ccccc1)C(=O)NNC(=O)[C@H](Cc1ccccc1)NC(=O)CCNC(=O)[C@@H](C)NC(=O)[C@@H](N)Cc1ccc(O)cc1 | Oprm1 | ligand displacement | – | radioligand | – | 380 |
| CC(=O)c1c(O)c(C)c(O)c(Cc2c(O)c3c(c(C(=O)/C=C/c4ccccc4)c2O)OC(C)(C)C=C3)c1O | Protein-glutamine gamma-glutamyltransferase (TGM2, Homo sapiens, UniProt P21980) | enzyme activity | inhibitor | – | – | > 50000 |
| CN(C(=O)Oc1nsnc1N1CCCCC1)c1cccc(-c2ccccc2)c1 | ABHD6 | enzyme activity | inhibitor | fluorescence | lysate | 910 |
| CCN(CC)Cc1cc(Nc2ccnc3cc(Cl)ccc23)ccc1O | Genome polyprotein, protease (Dengue virus type 2, UniProt P14340) | enzyme activity | inhibitor | – | – | ≥ 250000 |
| COc1ccccc1OCCNCC(O)COc1cccc2[nH]c3ccccc3c12 (centres unmarked) | DRD4 | ligand displacement | – | radioligand | – | 20 |
| COc1cccc(N(C)C(=O)Oc2nsnc2N2CCCCC2)c1 | ABHD6 | enzyme activity | inhibitor | fluorescence | lysate | 195 |
| COc1cc2c(cc1OC)C(=O)C(CC1CCN(Cc3ccccc3)CC1)C2 (centres unmarked) | DRD4 | ligand displacement | – | radioligand | – | 824 |
| CN(C(=O)Oc1nsnc1N1CCCCC1)c1ccc(Cl)cc1 | ABHD6 | enzyme activity | inhibitor | fluorescence | lysate | 407 |
